Measured values as given in ChEMBL document CHEMBL4359899, “Synthesis, evaluation and structural investigations of potent purple acid phosphatase inhibitors as drug leads for osteoporosis” (Eur J Med Chem, 2019).

Legend:
[1] = molecular target: T1, Fe(3+)-Zn(2+) purple acid phosphatase (Phaseolus vulgaris) (UniProt P80366); test: Competitive inhibition of red kidney bean PAP using varying levels of pNPP as substrate measured at pH 6.2 by UV-vis spectrophotometric analysis
T1 sequence (whole entry): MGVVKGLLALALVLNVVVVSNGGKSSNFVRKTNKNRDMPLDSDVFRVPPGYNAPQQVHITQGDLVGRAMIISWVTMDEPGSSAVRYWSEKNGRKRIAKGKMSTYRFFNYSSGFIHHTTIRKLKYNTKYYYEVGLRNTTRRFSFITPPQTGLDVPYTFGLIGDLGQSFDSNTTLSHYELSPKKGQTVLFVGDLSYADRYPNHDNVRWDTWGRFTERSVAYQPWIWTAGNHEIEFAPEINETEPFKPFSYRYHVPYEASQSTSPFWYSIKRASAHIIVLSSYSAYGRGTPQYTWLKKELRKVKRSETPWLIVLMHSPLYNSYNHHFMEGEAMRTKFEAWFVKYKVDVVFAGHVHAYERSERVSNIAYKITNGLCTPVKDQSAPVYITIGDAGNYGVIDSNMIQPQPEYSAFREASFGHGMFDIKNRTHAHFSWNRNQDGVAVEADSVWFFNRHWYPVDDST
How it was run: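 Red kidney bean PAP (rkbPAP), purified, at 8.4 nM. p-NPP 1–15 mM in 0.1 M MES pH 6.2 with 25% DMSO, 25 °C. p-Nitrophenol formation followed at 405 nm (Δε 1834.4 mol−1 L cm−1). Inhibitor concentration varied; competitive constant Kic from non-linear regression using a general inhibition equation.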

[2] = Solubility of the compound in 25% DMSO; format: physicochemical
[3] = species on record: Sus scrofa; test: Competitive inhibition of pig PAP using varying levels of pNPP as substrate measured at pH 4.9 by UV-vis spectrophotometric analysis
How it was run: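 Purified pig PAP, first reduced to the FeIII-FeII form (0.77 mM β-mercaptoethanol, 10 min, 37 °C), at 8.4 nM. p-NPP 1–15 mM in 0.1 M acetate pH 4.9 with 25% DMSO, 25 °C. p-Nitrophenol formation read at 405 nm (Δε 342.9 mol−1 L cm−1). Inhibitor concentration varied; Kic fitted by non-linear regression to a general inhibition equation.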

[4] = Inhibition of human PAP assessed as dephosphorylation of 4-methylumbelliferyl phosphate to 4-methylumbelliferone using 4-methylumbelliferyl phosphate as substrate measured for 15 mins by micro-fluorescence detector method

CCCCCCCCCCCCOC(c1cccc2ccccc12)P(=O)(O)O (racemic)
Kic [1]: 4.5 µM
solubility [2]: Soluble
Kic [3]: 0.7 µM

CCCCCCCCCCCCCCOC(c1cccc2ccccc12)P(=O)(O)O (racemic)
Kic [1]: 0.2 µM
solubility [2]: Soluble
Kic [3]: 1.1 µM

CCCCCCCCCCCCCCCCCCCCCCOC(c1cccc2ccccc12)P(=O)(O)O (racemic)
Kic [1]: 14 µM
solubility [2]: Soluble
Kic [3]: 62 µM

O=C(c1ccccc1)C(C(=O)c1ccccc1)(c1cccc2ccccc12)P(=O)(O)O
IC50 [4]: 1400 nM

CCCCCCCCCCCCCCCCOC(c1cccc2ccccc12)P(=O)(O)O (racemic)
Kic [1]: 0.4 µM
solubility [2]: Soluble
Kic [3]: 0.6 µM

CCCCCCCCCCCCCCCCCCCCOC(c1cccc2ccccc12)P(=O)(O)O (racemic)
Kic [1]: 0.8 µM
solubility [2]: Soluble
Kic [3]: 4.4 µM

CCCCCCCCCCCCCCCCCCOC(c1cccc2ccccc12)P(=O)(O)O (racemic)
Kic [1]: 0.5 µM
solubility [2]: Soluble
Kic [3]: 0.2 µM
